# Laboratory results: ChEMBL document CHEMBL2086304, “Synthesis and in vitro antimycobacterial and isocitrate lyase inhibition properties of novel 2-methoxy-2'-hydroxybenzanilides, their thioxo analogues and benzoxazoles” (Eur J Med Chem, 2012)
# Tested on: Mycobacterium avium
# Experiment: Antimycobacterial activity against isoniazid resistance Mycobacterium avium 330/88 after 21 days by micromethod
# Format: functional
# Details: 330/88, 504 h
# How it was run: (§1)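 Inocula: M. tuberculosis My 331/88 at 10^-3 dilution, M. avium My 330/88 at 10^-5, M. kansasii My 235/80 and clinical isolate 6509/96 at 10^-4. Compounds added in DMSO at 1000 down to 0.5 (twofold series). Read at 14 and 21 days, plus 7 days for M. kansasii. MIC taken as lowest concentration inhibiting growth.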
row,Structure (SMILES),MIC
1,COc1ccc(Cl)cc1C(=O)Nc1ccc(Cl)cc1O,250 µM
2,COc1cc(Cl)ccc1C(=S)Nc1ccc(Cl)cc1O,32 µM
3,COc1ccc(Cl)cc1C(=S)Nc1cc(Br)ccc1O,32 µM
4,COc1cc(Cl)ccc1C(=S)Nc1cc(C(F)(F)F)ccc1O,62.5 µM
5,COc1ccc(Cl)cc1C(=S)Nc1cc(C(F)(F)F)ccc1O,62.5 µM

# Tested on: Mycobacterium avium
# Experiment: Antimycobacterial activity against isoniazid resistance Mycobacterium avium 330/88 after 14 days by micromethod
# Format: functional
# Details: 330/88, 336 h
# How it was run: as §1
row,Structure (SMILES),MIC
1,COc1ccc(Cl)cc1C(=O)Nc1ccc(Cl)cc1O,62.5 µM
2,COc1cc(Cl)ccc1C(=S)Nc1ccc(Cl)cc1O,32 µM
3,COc1ccc(Cl)cc1C(=S)Nc1cc(Br)ccc1O,32 µM
4,COc1cc(Cl)ccc1C(=S)Nc1cc(C(F)(F)F)ccc1O,32 µM
5,COc1ccc(Cl)cc1C(=S)Nc1cc(C(F)(F)F)ccc1O,62.5 µM

# Tested on: HepG2
# Experiment: Cytotoxicity against human HepG2 cells after 24 hrs by CellTiter-96 cell viability assay
# Format: functional, cell-based
# Details: HepG2, 24 h
# How it was run: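 Hep G2 human hepatic cells (passage 12), 10,000 per well, grown 24 h at 37 °C, 5% CO2 in MEM with 1% glutamine, 10% FBS and 1% nonessential amino acids. Compounds in DMSO at eight increasing concentrations, quadruplicate, 24 h at 37 °C. Kit reagent added, 1.5 h at 37 °C, absorbance 490 nm. IC50 is the concentration reducing viability to 50% of control.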
row,Structure (SMILES),IC50
1,COc1ccc(Cl)cc1C(=O)Nc1ccc(Cl)cc1O,51.3 µM
2,COc1cc(Cl)ccc1C(=S)Nc1ccc(Cl)cc1O,5.11 µM
3,COc1ccc(Cl)cc1C(=S)Nc1cc(Br)ccc1O,8.74 µM
4,COc1cc(Cl)ccc1C(=S)Nc1cc(C(F)(F)F)ccc1O,5.74 µM
5,COc1ccc(Cl)cc1C(=S)Nc1cc(C(F)(F)F)ccc1O,5.86 µM

# Tested on: Mycobacterium tuberculosis
# Experiment: Antimycobacterial activity against Mycobacterium tuberculosis 331/88 after 21 days by micromethod
# Format: functional
# Details: 331/88, 504 h
# How it was run: as §1
row,Structure (SMILES),MIC
1,COc1ccc(Cl)cc1C(=O)Nc1ccc(Cl)cc1O,4 µM
2,COc1cc(Cl)ccc1C(=S)Nc1ccc(Cl)cc1O,32 µM
3,COc1ccc(Cl)cc1C(=S)Nc1cc(Br)ccc1O,32 µM
4,COc1cc(Cl)ccc1C(=S)Nc1cc(C(F)(F)F)ccc1O,62.5 µM
5,COc1ccc(Cl)cc1C(=S)Nc1cc(C(F)(F)F)ccc1O,32 µM

# Target: T1, Isocitrate lyase (Mycobacterium tuberculosis) (UniProt P9WKK7)
# T1 sequence (whole entry): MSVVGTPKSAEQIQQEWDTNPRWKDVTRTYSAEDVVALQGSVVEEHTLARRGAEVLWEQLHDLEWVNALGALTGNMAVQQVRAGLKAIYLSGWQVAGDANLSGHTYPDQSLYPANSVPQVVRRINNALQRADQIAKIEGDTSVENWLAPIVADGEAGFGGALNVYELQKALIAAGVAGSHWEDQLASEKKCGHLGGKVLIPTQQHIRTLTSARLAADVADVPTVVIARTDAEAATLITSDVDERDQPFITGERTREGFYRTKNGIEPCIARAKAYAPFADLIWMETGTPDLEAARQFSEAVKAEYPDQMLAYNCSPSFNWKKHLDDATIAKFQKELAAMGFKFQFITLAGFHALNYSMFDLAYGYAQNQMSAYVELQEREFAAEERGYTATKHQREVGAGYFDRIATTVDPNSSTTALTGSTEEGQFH
# Experiment: Inhibition of Mycobacterium tuberculosis H37Rv isocitrate lyase expressed in Escherichia coli HB101 at 10 umol/L
# Details: not given
# How it was run: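 Isocitrate lyase assayed per Dixon–Kornberg in 96-well format. Buffer: 50 mmol/L KH2PO4, 4 mmol/L MgCl2, 4 mmol/L phenylhydrazine, 12 mmol/L cysteine, pH 7.0. Glyoxylate phenylhydrazone read at 324 nm. Compounds added in DMSO, with DMSO-alone inhibition subtracted.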
row,Structure (SMILES),inhibition
1,COc1ccc(Cl)cc1C(=O)Nc1ccc(Cl)cc1O,10%
2,COc1cc(Cl)ccc1C(=S)Nc1ccc(Cl)cc1O,10%
3,COc1ccc(Cl)cc1C(=S)Nc1cc(Br)ccc1O,8%
4,COc1cc(Cl)ccc1C(=S)Nc1cc(C(F)(F)F)ccc1O,0%
5,COc1ccc(Cl)cc1C(=S)Nc1cc(C(F)(F)F)ccc1O,8%

# Tested on: Mycobacterium kansasii
# Experiment: Antimycobacterial activity against Mycobacterium kansasii 6509/96 clinical isolate after 14 days by micromethod
# Format: functional
# Details: 6509/96, 336 h
# How it was run: as §1
row,Structure (SMILES),MIC
1,COc1ccc(Cl)cc1C(=O)Nc1ccc(Cl)cc1O,16 µM
2,COc1cc(Cl)ccc1C(=S)Nc1ccc(Cl)cc1O,32 µM
3,COc1ccc(Cl)cc1C(=S)Nc1cc(Br)ccc1O,16 µM
4,COc1cc(Cl)ccc1C(=S)Nc1cc(C(F)(F)F)ccc1O,62.5 µM
5,COc1ccc(Cl)cc1C(=S)Nc1cc(C(F)(F)F)ccc1O,32 µM

# Tested on: Mycobacterium kansasii
# Experiment: Antimycobacterial activity against isoniazid resistance Mycobacterium kansasii 225/80 after 14 days by micromethod
# Format: functional
# Details: 225/80, 336 h
row,Structure (SMILES),MIC
1,COc1ccc(Cl)cc1C(=O)Nc1ccc(Cl)cc1O,32 µM
2,COc1cc(Cl)ccc1C(=S)Nc1ccc(Cl)cc1O,32 µM
3,COc1ccc(Cl)cc1C(=S)Nc1cc(Br)ccc1O,16 µM
4,COc1cc(Cl)ccc1C(=S)Nc1cc(C(F)(F)F)ccc1O,62.5 µM
5,COc1ccc(Cl)cc1C(=S)Nc1cc(C(F)(F)F)ccc1O,62.5 µM

# Tested on: not listed separately
# Experiment: Selectivity index, ratio of IC50 for human HepG2 cells to MIC for Mycobacterium tuberculosis 331/88 after 14 days
# Format: functional
# Details: not given
# How it was run: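 Cytotoxicity in Hep G2 cells (passage 12), 10,000 cells/well, in MEM with 10% FBS, 1% glutamine and 1% nonessential amino acids. Cells preincubated 24 h, 37 °C, 5% CO2. Compounds in DMSO at eight concentrations in quadruplicate, 24 h. MTS-type reagent added for 1.5 h, A490 read, IC50 taken at 50% viability. SI = this IC50 over the 14-day M. tuberculosis MIC.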
row,Structure (SMILES),Selectivity Index
1,COc1ccc(Cl)cc1C(=O)Nc1ccc(Cl)cc1O,12.83
2,COc1cc(Cl)ccc1C(=S)Nc1ccc(Cl)cc1O,0.32
3,COc1ccc(Cl)cc1C(=S)Nc1cc(Br)ccc1O,0.55
4,COc1cc(Cl)ccc1C(=S)Nc1cc(C(F)(F)F)ccc1O,0.18
5,COc1ccc(Cl)cc1C(=S)Nc1cc(C(F)(F)F)ccc1O,0.18

# Tested on: Mycobacterium kansasii
# Experiment: Antimycobacterial activity against isoniazid resistance Mycobacterium kansasii 225/80 after 21 days by micromethod
# Format: functional
# Details: 225/80, 504 h
row,Structure (SMILES),MIC
1,COc1ccc(Cl)cc1C(=O)Nc1ccc(Cl)cc1O,62.5 µM
2,COc1cc(Cl)ccc1C(=S)Nc1ccc(Cl)cc1O,62.5 µM
3,COc1ccc(Cl)cc1C(=S)Nc1cc(Br)ccc1O,16 µM
4,COc1cc(Cl)ccc1C(=S)Nc1cc(C(F)(F)F)ccc1O,125 µM
5,COc1ccc(Cl)cc1C(=S)Nc1cc(C(F)(F)F)ccc1O,62.5 µM

# Tested on: Mycobacterium tuberculosis
# Experiment: Antimycobacterial activity against Mycobacterium tuberculosis 331/88 after 14 days by micromethod
# Format: functional
# Details: 331/88, 336 h
# How it was run: as §1
row,Structure (SMILES),MIC
1,COc1ccc(Cl)cc1C(=O)Nc1ccc(Cl)cc1O,4 µM
2,COc1cc(Cl)ccc1C(=S)Nc1ccc(Cl)cc1O,16 µM
3,COc1ccc(Cl)cc1C(=S)Nc1cc(Br)ccc1O,16 µM
4,COc1cc(Cl)ccc1C(=S)Nc1cc(C(F)(F)F)ccc1O,32 µM
5,COc1ccc(Cl)cc1C(=S)Nc1cc(C(F)(F)F)ccc1O,32 µM

# Tested on: Mycobacterium kansasii
# Experiment: Antimycobacterial activity against isoniazid resistance Mycobacterium kansasii 225/80 after 7 days by micromethod
# Format: functional
# Details: 225/80, 168 h
row,Structure (SMILES),MIC
1,COc1ccc(Cl)cc1C(=O)Nc1ccc(Cl)cc1O,16 µM
2,COc1cc(Cl)ccc1C(=S)Nc1ccc(Cl)cc1O,16 µM
3,COc1ccc(Cl)cc1C(=S)Nc1cc(Br)ccc1O,8 µM
4,COc1cc(Cl)ccc1C(=S)Nc1cc(C(F)(F)F)ccc1O,32 µM
5,COc1ccc(Cl)cc1C(=S)Nc1cc(C(F)(F)F)ccc1O,32 µM

# Tested on: Mycobacterium kansasii
# Experiment: Antimycobacterial activity against Mycobacterium kansasii 6509/96 clinical isolate after 21 days by micromethod
# Format: functional
# Details: 6509/96, 504 h
# How it was run: as §1
row,Structure (SMILES),MIC
1,COc1ccc(Cl)cc1C(=O)Nc1ccc(Cl)cc1O,16 µM
2,COc1cc(Cl)ccc1C(=S)Nc1ccc(Cl)cc1O,32 µM
3,COc1ccc(Cl)cc1C(=S)Nc1cc(Br)ccc1O,32 µM
4,COc1cc(Cl)ccc1C(=S)Nc1cc(C(F)(F)F)ccc1O,125 µM
5,COc1ccc(Cl)cc1C(=S)Nc1cc(C(F)(F)F)ccc1O,32 µM

# Tested on: Mycobacterium kansasii
# Experiment: Antimycobacterial activity against Mycobacterium kansasii 6509/96 clinical isolate after 7 days by micromethod
# Format: functional
# Details: 6509/96, 168 h
# How it was run: as §1
row,Structure (SMILES),MIC
1,COc1ccc(Cl)cc1C(=O)Nc1ccc(Cl)cc1O,8 µM
2,COc1cc(Cl)ccc1C(=S)Nc1ccc(Cl)cc1O,16 µM
3,COc1ccc(Cl)cc1C(=S)Nc1cc(Br)ccc1O,16 µM
4,COc1cc(Cl)ccc1C(=S)Nc1cc(C(F)(F)F)ccc1O,32 µM
5,COc1ccc(Cl)cc1C(=S)Nc1cc(C(F)(F)F)ccc1O,16 µM
